ChEMBL document CHEMBL1153390, “Substituted terphenyl compounds as the first class of low molecular weight allosteric inhibitors of the luteinizing hormone receptor” (J Med Chem, 2009)
Calls of active or inactive are those of the source. The calls are words filed in the database; no cut-off is given here.

Experiments:
[1] = target: T1, Lutropin-choriogonadotropic hormone receptor (Homo sapiens, UniProt P22888); test: Displacement of [3H]Org43553 from human luteinizing hormone receptor expressed in CHOK1 cells at 10 uM by scintillation spectrometry; assay type: cell-based; details: CHO-K1
T1 sequence (P22888 whole entry): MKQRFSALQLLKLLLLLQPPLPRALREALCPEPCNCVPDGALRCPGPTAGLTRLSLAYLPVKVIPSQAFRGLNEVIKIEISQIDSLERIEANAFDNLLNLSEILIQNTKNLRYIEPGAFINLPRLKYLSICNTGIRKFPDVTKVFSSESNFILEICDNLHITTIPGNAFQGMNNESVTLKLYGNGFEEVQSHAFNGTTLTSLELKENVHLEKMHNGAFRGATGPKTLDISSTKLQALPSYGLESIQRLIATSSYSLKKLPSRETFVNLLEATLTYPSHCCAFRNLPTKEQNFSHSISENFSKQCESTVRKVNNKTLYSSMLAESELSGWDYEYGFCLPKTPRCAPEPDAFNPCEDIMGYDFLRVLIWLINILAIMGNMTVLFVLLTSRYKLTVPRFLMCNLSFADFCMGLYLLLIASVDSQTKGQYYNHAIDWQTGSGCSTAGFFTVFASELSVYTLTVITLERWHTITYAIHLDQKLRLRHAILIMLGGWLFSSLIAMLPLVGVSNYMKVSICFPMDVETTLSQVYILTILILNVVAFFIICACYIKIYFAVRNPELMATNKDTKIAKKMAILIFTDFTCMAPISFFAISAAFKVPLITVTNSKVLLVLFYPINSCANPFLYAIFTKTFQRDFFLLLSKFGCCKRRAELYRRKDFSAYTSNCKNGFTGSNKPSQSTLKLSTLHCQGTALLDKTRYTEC
How it was run: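 Membranes (50 µg protein) from CHO-K1 cells stably expressing human LH receptor incubated 90 min at 30 °C with 4.5 nM [3H]Org 43553 and 10 µM compound. Buffer was 25 mM Tris-HCl pH 7.4, 2 mM MgCl2, 0.1% BSA. Nonspecific binding defined with 10 µM Org 43553. Filtration on GF/B, ice-cold washes, scintillation counting. Result given as % displacement of specific binding, n=2, duplicate.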

[2] = target: T1, Lutropin-choriogonadotropic hormone receptor; test: Displacement of [3H]Org43553 from human luteinizing hormone receptor expressed in CHOK1 cells assessed as increase in radioligand dissociation at 10 uM by scintillation spectrometry relative to control; assay type: cell-based; details: CHO-K1
How it was run: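 Membranes (50 µg protein) from CHO-K1 cells stably expressing human LH receptor preloaded with 4.5 nM [3H]Org 43553 for 90 min at 30 °C in 25 mM Tris-HCl pH 7.4, 2 mM MgCl2, 0.1% BSA. Dissociation then started with 10 µM Org 43553 ± 10 µM compound in 50% DMSO vehicle. Bound label measured after 30 min by GF/B filtration and scintillation counting. Control set at 100%. n=2, duplicate.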

[3] = target: T1, Lutropin-choriogonadotropic hormone receptor; test: Antagonist activity at human luteinizing hormone receptor expressed in CHOK1 cells assessed as decrease in recombinant luteinizing hormone activation potency at 10 uM by c-AMP-mediated luciferase assay; assay type: functional, cell-based; details: CHO-K1
How it was run: (§1)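 Cells as for the CRE-luciferase assay (human LH receptor, CHO-K1), stimulated 4 h with ten concentrations of recLH, rec-hCG or Org 43553, with or without 10 µM test compound. Luminescence read-out. Shift is the EC50 ratio with/without compound; 1 nM recLH response set 100%. At least three assays in duplicate.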

[4] = target: T1, Lutropin-choriogonadotropic hormone receptor; test: Antagonist activity at human luteinizing hormone receptor expressed in CHOK1 cells assessed as decrease in Org 43553 activation potency at 10 uM by c-AMP-mediated luciferase assay; assay type: functional, cell-based; details: CHO-K1; how it was run: as §1
[5] = target: T1, Lutropin-choriogonadotropic hormone receptor; test: Displacement of [3H]Org43553 from human luteinizing hormone receptor expressed in CHOK1 cells; assay type: cell-based, CHO-K1
How it was run: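 CHO-K1 membranes stably expressing human LH receptor, 50 µg protein, in 25 mM Tris-HCl pH 7.4 with 2 mM MgCl2 and 0.1% BSA. Incubated with 4.5 nM [3H]Org 43553 at 30 °C for 90 min, using 10 µM or a range of competitor concentrations. Nonspecific binding defined with 10 µM Org 43553. Read by filtration and scintillation counting; IC50 from nonlinear regression.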

[6] = target: T1, Lutropin-choriogonadotropic hormone receptor; test: Displacement of [125I]human chorionic gonadotropin from human luteinizing hormone receptor expressed in CHOK1 cells by gamma counting; assay type: cell-based; details: CHO-K1
[7] = target: T1, Lutropin-choriogonadotropic hormone receptor; test: Displacement of [125I]human chorionic gonadotropin from human luteinizing hormone receptor expressed in CHOK1 cells assessed as increase in radioligand dissociation at 10 uM after 4 hrs by infinite dilution method; assay type: cell-based; details: CHO-K1
How it was run: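 CHO-K1 membranes expressing human LH receptor, prelabelled with 125I-hCG. Dissociation was started by infinite dilution in the presence of 10 µM compound, and bound radioligand was measured after 4 h. t=0 binding set 0% dissociation, nonspecific 100%. At least two assays in triplicate.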

[8] = target: T1, Lutropin-choriogonadotropic hormone receptor; test: Antagonist activity at human luteinizing hormone receptor expressed in CHOK1 cells assessed as decrease in recombinant human chorionic gonadotropin activation potency at 10 uM by c-AMP-mediated luciferase assay; assay type: functional, cell-based; details: CHO-K1; how it was run: as §1
[9] = target: T1, Lutropin-choriogonadotropic hormone receptor; test: Agonist activity at human luteinizing hormone receptor expressed in CHOK1 cells assessed as c-AMP-mediated luciferase production at 10 uM; assay type: functional, cell-based; details: CHO-K1
[10] = target: T1, Lutropin-choriogonadotropic hormone receptor; test: Agonist activity at human luteinizing hormone receptor expressed in CHOK1 cells assessed as c-AMP-mediated luciferase production; assay type: functional, cell-based, CHO-K1
How it was run: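 CHO-K1 cells stably expressing human LH receptor and CRE-luciferase, 7.5 × 10^5 cells/mL in DMEM/F12 with insulin and apo-transferrin. Stimulated 4 h, then luciferase read by luminescence. Basal activity set 0%; 1 nM recLH set 100%. Means of at least three assays in duplicate.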

[11] = target: T2, Adenosine receptor A3 (Homo sapiens) (UniProt P0DMS8); test: Activity at adenosine A3 receptor assessed as allosteric modulation
T2 sequence (whole entry): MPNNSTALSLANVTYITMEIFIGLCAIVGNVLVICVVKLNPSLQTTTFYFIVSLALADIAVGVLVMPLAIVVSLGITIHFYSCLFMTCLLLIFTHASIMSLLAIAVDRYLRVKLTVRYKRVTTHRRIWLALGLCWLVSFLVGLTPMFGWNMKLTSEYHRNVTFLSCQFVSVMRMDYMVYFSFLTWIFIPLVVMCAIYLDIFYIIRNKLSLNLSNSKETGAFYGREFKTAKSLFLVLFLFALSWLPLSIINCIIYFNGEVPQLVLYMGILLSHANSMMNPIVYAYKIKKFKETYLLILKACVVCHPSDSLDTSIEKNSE

[12] = target: T3, Adenosine receptor A1 (Homo sapiens) (UniProt P30542); test: Binding affinity to adenosine A1 receptor
T3 sequence (whole entry): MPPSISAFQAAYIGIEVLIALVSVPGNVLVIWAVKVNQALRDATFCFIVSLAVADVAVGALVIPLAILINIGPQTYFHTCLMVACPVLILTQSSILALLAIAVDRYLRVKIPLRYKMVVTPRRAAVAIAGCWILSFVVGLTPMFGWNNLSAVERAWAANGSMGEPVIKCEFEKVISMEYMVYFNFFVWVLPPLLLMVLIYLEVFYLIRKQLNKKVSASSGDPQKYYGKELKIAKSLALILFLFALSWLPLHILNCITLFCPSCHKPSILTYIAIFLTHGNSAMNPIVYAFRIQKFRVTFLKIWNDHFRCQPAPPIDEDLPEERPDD

[13] = target: Adenosine receptor A2a (Homo sapiens) (UniProt P29274); test: Binding affinity to adenosine A2A receptor
Sequence of Adenosine receptor A2a (Homo sapiens) (P29274 whole entry): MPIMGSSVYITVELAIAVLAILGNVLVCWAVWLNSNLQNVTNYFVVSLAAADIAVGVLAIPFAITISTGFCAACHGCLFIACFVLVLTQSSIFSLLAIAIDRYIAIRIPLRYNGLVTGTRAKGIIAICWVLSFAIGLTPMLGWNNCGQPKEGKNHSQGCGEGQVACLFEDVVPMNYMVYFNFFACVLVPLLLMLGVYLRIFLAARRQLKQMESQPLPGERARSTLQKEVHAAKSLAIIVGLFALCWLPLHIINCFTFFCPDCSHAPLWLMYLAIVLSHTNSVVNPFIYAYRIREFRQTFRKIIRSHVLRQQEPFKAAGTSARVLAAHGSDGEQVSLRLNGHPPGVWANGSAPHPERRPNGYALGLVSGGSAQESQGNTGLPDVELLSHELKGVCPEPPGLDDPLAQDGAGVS

Which results are given for `CC(C)NC(=O)Oc1cc(-c2ccccc2)cc(-c2ccccc2)c1`?
Activity [1]: 14%; Activity [2]: 55%

For `O=C(Oc1cc(-c2ccccc2)cc(-c2ccccc2)c1)C1CCCC1`, which Activity [1] is on record?
Its Activity is 9%.

What about the Activity [2] of the same molecule?
Its Activity is 41%.

Which Activity [1] does the source give for `CC(C)(C)NC(=O)Oc1cc(-c2ccccc2)cc(-c2ccccc2)c1` here?
The Activity was 68%.

What about the Activity [2] of the same molecule?
Its Activity is 82%.

What does the source list for `COc1ccc(NC(=O)Oc2cc(-c3ccccc3)cc(-c3ccccc3)c2)cc1`?
Activity [1]: 58%; Activity [2]: 35%

For `COc1ccc(-c2cc(OC(=O)NC3CCCC3)cc(-c3ccc(OC)cc3)c2)cc1`, which Activity [1] is on record?
The Activity was 17%.

What about the Activity [2] of the same molecule?
The Activity was 31%.

For `O=C(Nc1cc(-c2ccccc2)cc(-c2ccccc2)c1)NC1CCCC1`, which Activity [1] is on record?
Its Activity is 49%.

What about the Activity [2] of the same molecule?
The Activity was 70%.

`CCCCNC(=O)Oc1cc(-c2ccccc2)cc(-c2ccccc2)c1` was tested. Which Activity [1] did it give?
The Activity was 61%.

What about the Activity [2] of the same molecule?
The Activity was 65%.

`c1ccc(Cn2cnc3c(-c4ccccc4)cc(-c4ccccc4)nc32)cc1` was tested. Which Activity [2] did it give?
The Activity was 16%.

With `COc1ccc(C(=O)Nc2nc(-c3ccccc3)cc(-c3ccccc3)n2)cc1` as the molecule, how does the Activity [2] read?
The Activity was 42%.

With `N#Cc1c(N)cc(-c2ccccc2)cc1-c1cccs1` as the molecule, how does the Activity [2] read?
The Activity was 29%.

With `COc1ccc(-c2cc(OC(=O)NC3CCCC3)cc(-c3ccccc3)c2)cc1` as the molecule, how does the Activity [1] read?
The Activity was 67%.

What about the Activity [2] of the same molecule?
Its Activity is 83%.

Which results are given for `Nc1cc(-c2ccccc2)cc(-c2ccccc2)c1`?
Activity [1]: 9%; Activity [2]: 42%

For `Cc1ccc(-c2cc(OC(=O)NC3CCCC3)cc(-c3ccccc3)c2)cc1`, which Activity [1] is on record?
The Activity was 72%.

And the Activity [2]?
The Activity was 102%.

What about the Activity [3] of the same molecule?
The Activity was “Active”.

And the Activity [4]?
Its Activity is “Active”.

Which results are given for `O=C(NC1CCCC1)Oc1cc(-c2ccccc2)cc(-c2ccc(Cl)c(Cl)c2)c1`?
Activity [1]: 69%; Activity [2]: 64%

With `O=C(NC1CCCC1)Oc1cc(-c2ccc(Cl)cc2)cc(-c2ccc(Cl)cc2)c1` as the molecule, how does the Activity [1] read?
The Activity was 55%.

How did the Activity [1] turn out when `O=C(Nc1ccc(Cl)cc1)Oc1cc(-c2ccccc2)cc(-c2ccccc2)c1` was run?
Its Activity is 9%.

And the Activity [2]?
Its Activity is 19%.

How did the Activity [1] turn out when `O=C(NC1CCCC1)Oc1cc(-c2ccccc2)cc(-c2ccccc2)c1` was run?
Its Activity is 91%.

And the Activity [2]?
Its Activity is 88%.

What about the IC50 [5] of the same molecule?
The IC50 was 2.3 µM.

What about the Activity ([5]; CHO-K1) of the same molecule?
Its Activity is “Dose-dependent effect”.

What about the Activity [6] of the same molecule?
Its Activity is “inactive”.

What about the Activity [7] of the same molecule?
The Activity was “Active”.

And the fold change (FC) [3]?
The fold change (FC) was 3.

And the fold change (FC) [8]?
The fold change (FC) was 3.

What about the fold change (FC) [4] of the same molecule?
Its fold change (FC) is 2.

What about the Activity [9] of the same molecule?
The Activity was 31%.

What about the EC50 [10] of the same molecule?
The EC50 was 1.6 µM.

And the Activity [11]?
Its Activity is “inactive”.

What does the source list for `O=C(Nc1ccccc1)Oc1cc(-c2ccccc2)cc(-c2ccccc2)c1`?
Activity [12]: inactive; Activity [13]: inactive; Activity [1]: 28%; Activity [2]: 79%

`Cc1ccc(-c2cc(OC(=O)NC3CCCC3)cc(-c3ccc(C)cc3)c2)cc1` was tested. Which Activity [1] did it give?
Its Activity is 62%.

And the Activity [2]?
Its Activity is 59%.

For `CCNC(=O)Oc1cc(-c2ccccc2)cc(-c2ccccc2)c1`, which Activity [1] is on record?
Its Activity is -1%.

And the Activity [2]?
Its Activity is 61%.

Which Activity [1] does the source give for `CCCNC(=O)Oc1cc(-c2ccccc2)cc(-c2ccccc2)c1` here?
The Activity was 47%.

And the Activity [2]?
Its Activity is 72%.

`O=C(Nc1cc(-c2ccccc2)cc(-c2ccccc2)c1)C1CCCC1` was tested. Which Activity [1] did it give?
Its Activity is 30%.

And the Activity [2]?
The Activity was 56%.

With `O=C(NC1CCCC1)Oc1cc(-c2ccc(Cl)c(Cl)c2)cc(-c2ccc(Cl)c(Cl)c2)c1` as the molecule, how does the Activity [1] read?
The Activity was 7%.

`O=C(NC1CCCC1)Oc1cc(-c2ccccc2)cc(-c2ccc(Cl)cc2)c1` was tested. Which Activity [1] did it give?
The Activity was 77%.

What about the Activity [2] of the same molecule?
Its Activity is 71%.

With `O=C(NC1CCCCC1)Oc1cc(-c2ccccc2)cc(-c2ccccc2)c1` as the molecule, how does the Activity [1] read?
Its Activity is 83%.

And the Activity [2]?
The Activity was 51%.

`O=C(NC1CCCC1)Oc1cccc(-c2ccccc2)c1` was tested. Which Activity [1] did it give?
The Activity was 81%.

What about the Activity [2] of the same molecule?
Its Activity is 75%.

What about the Activity [3] of the same molecule?
Its Activity is “Active”.

What about the Activity [8] of the same molecule?
The Activity was “Active”.

And the Activity [4]?
Its Activity is “Active”.

How did the Activity [1] turn out when `CCCCCNC(=O)Oc1cc(-c2ccccc2)cc(-c2ccccc2)c1` was run?
Its Activity is 30%.

And the Activity [2]?
The Activity was 80%.

Which results are given for `Oc1cc(-c2ccccc2)cc(-c2ccccc2)c1`?
Activity [1]: -2%; Activity [2]: 27%
